Experimental data from ChEMBL document CHEMBL1649367, “Anti-breast cancer activity of some novel 1,2-dihydropyridine, thiophene and thiazole derivatives” (Eur J Med Chem, 2011).

Key:
[1] = system: MCF7; experiment: Cytotoxicity against human MCF7 cells assessed as cell surviving fraction at 50 uM after 48 hrs by SRB assay; type: functional
Procedure, shortened: (§1)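 MCF7 cells were seeded at 10⁴ cells/well and allowed to attach for 24 h. Compounds in DMSO were added at 10, 25, 50 and 100 µM, in triplicate wells, for 48 h at 37 °C under 5% CO₂. Cells were fixed and stained 30 min with 0.4% SRB in 1% acetic acid, and dye was recovered in Tris-EDTA for absorbance. IC50 came from the surviving-fraction curve; values are means of three experiments ± SE.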

[2] = system: MCF7; experiment: Cytotoxicity against human MCF7 cells assessed as cell surviving fraction at 100 uM after 48 hrs by SRB assay; type: functional; procedure, shortened: as §1
[3] = system: MCF7; experiment: Cytotoxicity against human MCF7 cells assessed as cell surviving fraction at 25 uM after 48 hrs by SRB assay; type: functional; procedure, shortened: as §1
[4] = system: MCF7; experiment: Cytotoxicity against human MCF7 cells assessed as cell surviving fraction at 10 uM after 48 hrs by SRB assay; type: functional; procedure, shortened: as §1
[5] = system: MCF7; experiment: Cytotoxicity against human MCF7 cells after 48 hrs by SRB assay; type: functional, cell-based; procedure, shortened: as §1
[6] = Homo sapiens, MCF7, 48 h, read-out: IC50

Row | Compound | Activity [1] | Activity [2] | Activity [3] | Activity [4] | IC50 [5, 6] [µM] | IC50 ([5]; mcf7)
1 | C/C(=N\NC(=O)CC#N)c1ccc(S(=O)(=O)N2CCCCC2)cc1 | 0.44 | 0.511 | 0.666 | 0.944 | 44.2 | 
2 | CCOC(=O)c1c(-c2ccc(C)cc2)c(C#N)c(=O)n(/N=C(\C)c2ccc(S(=O)(=O)N3CCCCC3)cc2)c1N | 0.652 | 0.581 | 0.677 | 0.911 | 37.9 | 
3 | CCOC(=O)c1c(-c2ccc(O)cc2)c(C#N)c(=O)n(/N=C(\C)c2ccc(S(=O)(=O)N3CCCCC3)cc2)c1N | 0.681 | 0.641 | 0.647 | 0.925 | 25.5 | 
4 | CCOC(=O)c1c(-c2ccc(OC)cc2)c(C#N)c(=O)n(/N=C(\C)c2ccc(S(=O)(=O)N3CCCCC3)cc2)c1N | 0.452 | 0.375 | 0.657 | 0.972 | 51.2 | 
5 | CCOC(=O)c1c(-c2ccc(O)c(OC)c2)c(C#N)c(=O)n(/N=C(\C)c2ccc(S(=O)(=O)N3CCCCC3)cc2)c1N | 0.621 | 0.478 | 0.694 | 0.921 | 38.7 | 
6 | CCOC(=O)c1c(-c2ccc(N(C)C)cc2)c(C#N)c(=O)n(/N=C(\C)c2ccc(S(=O)(=O)N3CCCCC3)cc2)c1N | 0.557 | 0.407 | 0.745 | 0.861 | 34.4 | 
7 | CCOC(=O)c1c(-c2ccc(Cl)cc2)c(C#N)c(=O)n(/N=C(\C)c2ccc(S(=O)(=O)N3CCCCC3)cc2)c1N | 0.622 | 0.553 | 0.723 | 0.818 | 20.6 | 
8 | C/C(=N\n1c(N)cc(N)c(C#N)c1=O)c1ccc(S(=O)(=O)N2CCCCC2)cc1 | 0.416 | 0.394 | 0.298 | 0.371 | 36.4 | 
9 | C/C(=N\n1c(O)cc(N)c(C#N)c1=O)c1ccc(S(=O)(=O)N2CCCCC2)cc1 | 0.433 | 0.437 | 0.54 | 0.748 | 74.6 | 
10 | C/C(=N\NC(=O)c1sc(N)c(C#N)c1N)c1ccc(S(=O)(=O)N2CCCCC2)cc1 | 0.451 | 0.406 | 0.507 | 0.588 | 49.3 | 
11 | CCOC(=O)c1c(N)sc(C(=O)N/N=C(\C)c2ccc(S(=O)(=O)N3CCCCC3)cc2)c1N | 0.981 | 0.841 | 0.947 | 1.925 |  | Not Active
12 | C/C(=N\NC(=O)c1sc2c(c1N)CCC2)c1ccc(S(=O)(=O)N2CCCCC2)cc1 | 0.552 | 0.375 | 0.857 | 0.942 | 75.3 | 
13 | C/C(=N\NC(=O)c1sc2c(c1N)CCCC2)c1ccc(S(=O)(=O)N2CCCCC2)cc1 | 0.621 | 0.558 | 0.994 | 0.971 | 87.8 | 
14 | C/C(=N\NC(=O)c1sc(=S)n(-c2ccccc2)c1N)c1ccc(S(=O)(=O)N2CCCCC2)cc1 | 0.557 | 0.407 | 0.745 | 0.861 | 60.1 | 
15 | COc1cccc2c1C(=O)c1c(O)c3c(c(O)c1C2=O)C[C@@](O)(C(=O)CO)C[C@@H]3O[C@H]1C[C@H](N)[C@H](O)[C@H](C)O1 [DOXORUBICIN] | 0.461 | 0.494 |  | 0.721 | 32 | 
